Measured values taken from ChEMBL document CHEMBL3217420, “Design, synthesis and initial biological evaluation of a novel pladienolide analog scaffold” (Medchemcomm, 2011).
Calls of active or inactive are those of the source. The rule behind the calls is not given here.

Legend:
Format in all cases: functional, cell-based
[1] = test system: SK-MEL-2; assay: Modulation of MDM2 mRNA splicing in human SK-MEL-2 cells assessed as increase in properly spliced MDM2 mRNA at 10 to 25 uM after 6 hrs by blotting assay
In short: (§1)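 SK-MEL-2 melanoma cells were exposed to DMSO vehicle or to the designated compound concentrations for 6 hours. MDM2 mRNA was then examined for the properly spliced form and for alternatively spliced variant forms.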

[2] = test system: SK-MEL-2; assay: Modulation of MDM2 mRNA splicing in human SK-MEL-2 cells assessed as formation of two spliced MDM2 mRNA variants at 100 uM after 6 hrs by blotting assay; in short: as §1
[3] = test system: SK-MEL-2; assay: Cytotoxicity in human SK-MEL-2 cells assessed as growth inhibition after 72 hrs by XTT assay; settings: SK-MEL-2, 72 h
In short: (§2)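 XTT assay after 72 h continuous compound exposure. IC50 is the concentration that inhibits growth to 50% of the DMSO vehicle-treated control. It was calculated by sigmoidal fitting of dose-response curves. Values are mean ± standard error of 3 independent experiments.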

[4] = Cytotoxicity in human JeKo1 cells assessed as growth inhibition after 72 hrs by XTT assay; settings: JeKo-1, 72 h; in short: as §2
[5] = test system: MOLT-4; assay: Cytotoxicity in human MOLT4 cells assessed as growth inhibition after 72 hrs by XTT assay; settings: MOLT-4, 72 h; in short: as §2
[6] = test system: PC-3; assay: Cytotoxicity in human PC3 cells assessed as growth inhibition after 72 hrs by XTT assay; settings: PC-3, 72 h; in short: as §2
[7] = test system: MCF7; assay: Cytotoxicity in human MCF7 cells assessed as growth inhibition after 72 hrs by XTT assay; settings: MCF7, 72 h; in short: as §2
[8] = test system: NCI-H226; assay: Cytotoxicity in human NCI-H226 cells assessed as growth inhibition after 72 hrs by XTT assay; settings: NCI-H226, 72 h; in short: as §2
[9] = test system: SK-MEL-2; assay: Modulation of MDM2 mRNA splicing in human SK-MEL-2 cells assessed as increase in properly spliced MDM2 mRNA at 1 uM after 6 hrs by blotting assay; in short: as §1
[10] = test system: SK-MEL-2; assay: Modulation of MDM2 mRNA splicing in human SK-MEL-2 cells assessed as formation of two spliced MDM2 mRNA variants at 10 uM after 6 hrs by blotting assay; in short: as §1
[11] = test system: SK-MEL-2; assay: Modulation of MDM2 mRNA splicing in human SK-MEL-2 cells assessed as formation of two spliced MDM2 mRNA variants at 10 to 100 uM after 6 hrs by blotting assay; in short: as §1
[12] = test system: SK-MEL-2; assay: Modulation of MDM2 mRNA splicing in human SK-MEL-2 cells assessed as increase in properly spliced MDM2 mRNA at 10 to 100 uM after 6 hrs by blotting assay; in short: as §1

| SMILES | Activity [1] | Activity [2] | IC50 [3] [µM] | IC50 [4] [µM] | IC50 [5] [µM] | IC50 [6] [µM] | IC50 [7] [µM] | IC50 [8] [µM] | Activity [9] | Activity [10] | Activity [11] | Activity [12] |
| --- | --- | --- | --- | --- | --- | --- | --- | --- | --- | --- | --- | --- |
| CC(=O)O[C@H]1/C=C/C[C@@H](/C(C)=C/C=C/CC[C@H]2O[C@@H]2C[C@H](C)O[Si](C)(C)C(C)(C)C)OC(=O)CCCC[C@@]1(C)O | Active | Active | 10.7 | 11.6 | 15.5 | 18 | 19.2 | > 20 |  |  |  |  |
| CC(/C=C/[C@H]1OC(C)(C)C[C@@]2(CO2)[C@@H]1O)=C\C[C@H]1OC[C@@H](NC(=O)/C=C\[C@H](C)OC(=O)C(C)C)CO1 |  |  | 0.7 | 0.29 | 0.66 | 4.16 | 1.69 | > 10 | Active | Active |  |  |
| COc1ccc(COC/C=C(\C)[C@@H]2C/C=C/[C@H](OC(C)=O)[C@](C)(O)CCCCC(=O)O2)cc1 |  |  | > 20 |  |  |  |  |  |  |  | inactive | Active |
| CC(=O)O[C@H]1/C=C/C[C@@H](/C(C)=C/C=C/CC[C@H]2O[C@@H]2C[C@H](C)O)OC(=O)CCCC[C@@]1(C)O (mixture of isomers) |  |  | > 20 | > 20 |  | > 20 |  |  |  |  |  |  |
| CC(=O)O[C@@H](C)/C=C\C(=O)N[C@H]1CC[C@@H](C/C=C(C)/C=C/[C@H]2OC(C)(C)C[C@@]3(CO3)[C@@H]2O)CC1 |  |  | 0.39 | 0.11 | 0.18 | 2.02 | 0.72 | > 10 |  |  |  |  |
